Experimental data as given in ChEMBL document CHEMBL4229342, “Synthesis of novel proxyphylline derivatives with dual Anti-Candida albicans and anticancer activity” (Eur J Med Chem, 2018).

Assays:
Format in all cases: functional
CCRF-CEM [1] = test: Antiproliferative activity against human CCRF-CEM cells assessed as cell viability at 25 uM after 72 hrs by MTT assay; conditions: read-out: Activity
Method in brief: (§1)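 MTT viability assay in CCRF-CEM and MCF-7 cells after 72 h exposure at 25, 50, 100 and 200 µM. Results are relative to control cells without inhibitor in 0.5% DMSO. Done in triplicate; values are means ± SD of three independent experiments.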

CCRF-CEM [2] = test: Antiproliferative activity against human CCRF-CEM cells assessed as cell viability at 50 uM after 72 hrs by MTT assay; conditions: read-out: Activity; method in brief: as §1
CCRF-CEM [3] = test: Antiproliferative activity against human CCRF-CEM cells assessed as cell viability at 100 uM after 72 hrs by MTT assay; conditions: read-out: Activity; method in brief: as §1
CCRF-CEM [4] = test: Antiproliferative activity against human CCRF-CEM cells assessed as cell viability at 200 uM after 72 hrs by MTT assay; conditions: read-out: Activity; method in brief: as §1
MCF7 [5] = test: Antiproliferative activity against human MCF7 cells assessed as cell viability at 25 uM after 72 hrs by MTT assay; conditions: MCF7, 72 h, read-out: Activity; method in brief: as §1
MCF7 [6] = test: Antiproliferative activity against human MCF7 cells assessed as cell viability at 50 uM after 72 hrs by MTT assay; conditions: MCF7, 72 h, read-out: Activity; method in brief: as §1
MCF7 [7] = test: Antiproliferative activity against human MCF7 cells assessed as cell viability at 100 uM after 72 hrs by MTT assay; conditions: MCF7, 72 h, read-out: Activity; method in brief: as §1
MCF7 [8] = test: Antiproliferative activity against human MCF7 cells assessed as cell viability at 200 uM after 72 hrs by MTT assay; conditions: MCF7, 72 h, read-out: Activity; method in brief: as §1
Candida albicans [9] = test: Growth inhibition of Candida albicans ATCC 90028 at 16 ug/ml incubated for 18 hrs at 35 degC by broth microdilution method relative to control; conditions: ATCC 90028, 18 h, read-out: GI
Candida albicans [10] = test: Growth inhibition of Candida albicans ATCC 90028 at 16 ug/ml incubated for 48 hrs at 35 degC by broth microdilution method relative to control; conditions: ATCC 90028, 48 h, read-out: GI
Candida albicans [11] = test: Growth inhibition of Candida albicans ATCC 90028 at 8 ug/ml incubated for 18 hrs at 35 degC by broth microdilution method relative to control; conditions: ATCC 90028, 18 h, read-out: GI
Candida albicans [12] = test: Growth inhibition of Candida albicans ATCC 90028 at 8 ug/ml incubated for 48 hrs at 35 degC by broth microdilution method relative to control; conditions: ATCC 90028, 48 h, read-out: GI
Candida albicans [13] = test: Growth inhibition of Candida albicans ATCC 90028 at 4 ug/ml incubated for 18 hrs at 35 degC by broth microdilution method relative to control; conditions: ATCC 90028, 18 h, read-out: GI
Candida albicans [14] = test: Growth inhibition of Candida albicans ATCC 90028 at 8 ug/ml incubated for 4 hrs at 35 degC by broth microdilution method relative to control; conditions: ATCC 90028, 4 h, read-out: GI
Candida albicans [15] = test: Growth inhibition of Candida albicans ATCC 90028 at 2 ug/ml incubated for 18 hrs at 35 degC by broth microdilution method relative to control; conditions: ATCC 90028, 18 h, read-out: GI
Candida albicans [16] = test: Growth inhibition of Candida albicans ATCC 90028 at 2 ug/ml incubated for 4 hrs at 35 degC by broth microdilution method relative to control; conditions: ATCC 90028, 4 h, read-out: GI
Candida albicans [17] = test: Growth inhibition of Candida albicans ATCC 90028 at 1 ug/ml incubated for 18 hrs at 35 degC by broth microdilution method relative to control; conditions: ATCC 90028, 18 h, read-out: GI
Candida albicans [18] = test: Growth inhibition of Candida albicans ATCC 90028 at 1 ug/ml incubated for 4 hrs at 35 degC by broth microdilution method relative to control; conditions: ATCC 90028, 4 h, read-out: GI
Candida albicans [19] = test: Growth inhibition of Candida albicans ATCC 90028 at 0.5 ug/ml incubated for 18 hrs at 35 degC by broth microdilution method relative to control; conditions: ATCC 90028, 18 h, read-out: GI
Candida albicans [20] = test: Growth inhibition of Candida albicans ATCC 90028 at 0.5 ug/ml incubated for 4 hrs at 35 degC by broth microdilution method relative to control; conditions: ATCC 90028, 4 h, read-out: GI
Candida albicans [21] = test: Growth inhibition of Candida albicans ATCC 90028 at 0.25 ug/ml incubated for 18 hrs at 35 degC by broth microdilution method relative to control; conditions: ATCC 90028, 18 h, read-out: GI
Candida albicans [22] = test: Growth inhibition of Candida albicans ATCC 90028 at 0.25 ug/ml incubated for 4 hrs at 35 degC by broth microdilution method relative to control; conditions: ATCC 90028, 4 h, read-out: GI
Candida albicans [23] = test: Growth inhibition of Candida albicans ATCC 90028 at 0.125 ug/ml incubated for 18 hrs at 35 degC by broth microdilution method relative to control; conditions: ATCC 90028, 18 h, read-out: GI
Candida albicans [24] = test: Growth inhibition of Candida albicans ATCC 90028 at 0.125 ug/ml incubated for 4 hrs at 35 degC by broth microdilution method relative to control; conditions: ATCC 90028, 4 h, read-out: GI
Candida albicans [25] = test: Growth inhibition of Candida albicans ATCC 90028 at 0.0625 ug/ml incubated for 18 hrs at 35 degC by broth microdilution method relative to control; conditions: ATCC 90028, 18 h, read-out: GI
Candida albicans [26] = test: Growth inhibition of Candida albicans ATCC 90028 at 0.0625 ug/ml incubated for 4 hrs at 35 degC by broth microdilution method relative to control; conditions: ATCC 90028, 4 h, read-out: GI
Candida albicans [27] = test: Growth inhibition of Candida albicans ATCC 90028 at 0.0313 ug/ml incubated for 18 hrs at 35 degC by broth microdilution method relative to control; conditions: ATCC 90028, 18 h, read-out: GI
Candida albicans [28] = test: Growth inhibition of Candida albicans ATCC 90028 at 0.0313 ug/ml incubated for 4 hrs at 35 degC by broth microdilution method relative to control; conditions: ATCC 90028, 4 h, read-out: GI
Candida albicans [29] = test: Fungicidal activity against Candida albicans ATCC 90028 assessed as log reduction in cell viability at 16 ug/ml after 48 hrs at 35 degC
Method in brief: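 MFC assay on C. albicans ATCC 90028 following M27-A3, at the molar equivalent of 16 µg/mL. CFU of treated cells were compared with CFU of the untreated inoculum. Activity is given as lg R = lg CFU/mL control − lg CFU/mL treated, and lg R ≥3 was defined as fungicidal. Values are means of two independent experiments.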

| SMILES | viability at 25 µM (CCRF-CEM [1]) [%] | viability at 50 µM (CCRF-CEM [2]) [%] | viability at 100 µM (CCRF-CEM [3]) [%] | viability at 200 µM (CCRF-CEM [4]) [%] | viability at 25 µM (MCF7 [5]) [%] | viability at 50 µM (MCF7 [6]) [%] | viability at 100 µM (MCF7 [7]) [%] | viability at 200 µM (MCF7 [8]) [%] | inhibition of growth at 16 µg/mL (Candida albicans [9]) [%] | inhibition of growth at 16 µg/mL (Candida albicans [10]) [%] | inhibition of growth at 8 µg/mL (Candida albicans [11]) [%] | inhibition of growth at 8 µg/mL (Candida albicans [12]) [%] | inhibition of growth at 4 µg/mL (Candida albicans [13]) [%] | inhibition of growth at 2 µg/mL (Candida albicans [15]) [%] | inhibition of growth at 2 µg/mL (Candida albicans [16]) [%] | inhibition of growth at 1 µg/mL (Candida albicans [17]) [%] | inhibition of growth at 1 µg/mL (Candida albicans [18]) [%] | inhibition of growth at 0.5 µg/mL (Candida albicans [19]) [%] | inhibition of growth at 0.5 µg/mL (Candida albicans [20]) [%] | inhibition of growth at 0.25 µg/mL (Candida albicans [21]) [%] | also measured |
| --- | --- | --- | --- | --- | --- | --- | --- | --- | --- | --- | --- | --- | --- | --- | --- | --- | --- | --- | --- | --- | --- |
| COC(C(=O)OC(C)Cn1cnc2c1c(=O)n(C)c(=O)n2C)c1ccc2ccccc2c1 (stereo not drawn) | 84.7 | 28.2 | 27.6 | 15 | 93.5 | 86.3 | 83.7 | 68.8 | 99.2 | 99 | 99 | 99 | 99 | 99 | 99.1 | 99.1 | 99 | 99.2 | 99.1 | 99 | inhibition of growth at 8 µg/mL (Candida albicans [14]): 99%; inhibition of growth at 0.25 µg/mL (Candida albicans [22]): 99.1%; inhibition of growth at 0.125 µg/mL (Candida albicans [23]): 99.1%; inhibition of growth at 0.125 µg/mL (Candida albicans [24]): 99%; inhibition of growth at 0.0625 µg/mL (Candida albicans [25]): 99.1%; inhibition of growth at 0.0625 µg/mL (Candida albicans [26]): 99.1%; inhibition of growth at 0.0313 µg/mL (Candida albicans [27]): 99%; inhibition of growth at 0.0313 µg/mL (Candida albicans [28]): 99.1%; log(activity) (Candida albicans [29]): 0.4 |
| CC(Cn1cnc2c1c(=O)n(C)c(=O)n2C)OC(=O)CC(=O)c1ccccc1 (stereo not drawn) | 85.1 | 88.1 | 65.6 | 38.5 | 91.3 | 79.8 | 79.3 | 81.8 | 99.7 | 99 | 99.8 | 99 | 99.2 | 99.3 | 99.1 | 99.3 | 99.1 | 99.1 | 99 | 99.1 | inhibition of growth at 8 µg/mL (Candida albicans [14]): 99.1%; inhibition of growth at 0.25 µg/mL (Candida albicans [22]): 99%; inhibition of growth at 0.125 µg/mL (Candida albicans [23]): 99.2%; inhibition of growth at 0.125 µg/mL (Candida albicans [24]): 99%; inhibition of growth at 0.0625 µg/mL (Candida albicans [25]): 99.2%; inhibition of growth at 0.0625 µg/mL (Candida albicans [26]): 99.1%; inhibition of growth at 0.0313 µg/mL (Candida albicans [27]): 99.2%; inhibition of growth at 0.0313 µg/mL (Candida albicans [28]): 99.1%; log(activity) (Candida albicans [29]): 0.7 |
| Cc1ccc(C(=O)CC(=O)OC(C)Cn2cnc3c2c(=O)n(C)c(=O)n3C)cc1 (stereo not drawn) | 89.5 | 74.2 | 67.3 | 31.6 | 89 | 82.2 | 86.6 | 82.7 | 100 | 99.1 | 100 | 99.3 | 100 | 100 | 99.2 | 100 | 99.2 | 99.8 | 99.2 | 100 | inhibition of growth at 0.25 µg/mL (Candida albicans [22]): 99.2%; inhibition of growth at 0.125 µg/mL (Candida albicans [23]): 100%; inhibition of growth at 0.0625 µg/mL (Candida albicans [25]): 99.8%; inhibition of growth at 0.0625 µg/mL (Candida albicans [26]): 99.3%; inhibition of growth at 0.0313 µg/mL (Candida albicans [27]): 100%; inhibition of growth at 0.0313 µg/mL (Candida albicans [28]): 99.8%; log(activity) (Candida albicans [29]): 0.5 |
| Brc1c(Br)c(Br)c2[nH]cnc2c1Br | 6.3 | 0 | 0 | 0 | 19.6 | 24.6 | 9 | 1.7 |  |  |  |  |  |  |  |  |  |  |  |  |  |
